# Screens (PubChem)
# The list is not random: actives were taken first. Their share in the collection is about 2.3%.
# STEP block: STEP phosphatase inhibitors, primary screen, biochemical, fluorescence intensity, uHTS. recombinant STEP, OMFP fluorogenic substrate. Tyrosine-protein phosphatase non-receptor type 5 (Homo sapiens), P54829. inhibition, % at 20 µM. AID 588621, 2011. hit rate 0.25% among 360,000;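 active means inhibition at 20 µM, scaled per plate between control wells, above about 37%, limit read from the data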
#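 System: STEP (striatal-enriched tyrosine phosphatase) enzyme, cell-free; medium: Bis-Tris pH 6.0 buffer with DTT, detergent; dosing: 20 µM, 1% DMSO; times: reaction 20 min, ambient temperature; detection: fluorescence, 480/540 nm; read-out basis: normalized % inhibition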
# Scp-1 inhibitor: Scp-1 phosphatase inhibitors, primary screen, biochemical, colorimetric, uHTS; inhibition, % at 20 µM; Recombinant Scp1, phosphopeptide, malachite green phosphate absorbance; AID 493091, 2011; hit rate 0.88% among 340,000;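 active means inhibition above about 50% at 20 µM, limit read from the data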
# Target sequence (Q9GZU7 76-261 limits assumed): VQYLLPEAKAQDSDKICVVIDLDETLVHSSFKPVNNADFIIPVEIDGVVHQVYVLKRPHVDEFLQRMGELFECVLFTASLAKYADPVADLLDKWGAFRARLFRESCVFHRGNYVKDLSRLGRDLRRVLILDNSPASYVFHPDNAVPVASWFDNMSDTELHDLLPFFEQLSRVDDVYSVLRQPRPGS
#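 Assay system: SCP-1 catalytic fragment, aa 76-261 | Buffer or medium: Tris acetate buffer pH 5.5 with MgCl2 and Tween-20 | Compound: One concentration, 20 µM, with 1.0% DMSO | Also added: Phospho 17-mer peptide substrate | Signal: Absorbance at 630 nm | Incubation: 45 min enzyme reaction at room temperature | Measure: % inhibition of SCP-1 phosphate liberation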
# SUMO1-SIM PPI: modulators of SUMO1 protein-protein interactions, primary screen, biochemical, uHTS; Small ubiquitin-related modifier 1 (Homo sapiens), P63165; SUMO1 binding to a labelled peptide, TR-FRET, 1 h; inhibition, % at 20 µM; hit rate 0.33% among 360,000; AID 602429, 2012; in the data active means inhibition above about 37%
# Target sequence (P63165 whole entry, looked up): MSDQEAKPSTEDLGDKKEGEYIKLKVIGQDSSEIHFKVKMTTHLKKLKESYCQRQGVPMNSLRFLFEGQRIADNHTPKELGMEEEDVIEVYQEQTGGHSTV
# DNMT1 inh: human DNMT1 methyltransferase inhibitors, primary screen, biochemical, molecular beacon, fluorescence, HinP1I cleavage, uHTS | inhibition (reported as % activation of signal), % at 10 µM | hit rate 0.83% among 360,000 | DNA (cytosine-5)-methyltransferase 1 (Homo sapiens), P26358 | AID 588458, 2011; in the data active means inhibition above about 50%
# LMPTP inh: LMPTP phosphatase inhibitors, primary screen, biochemical, fluorescence intensity, uHTS; Low molecular weight phosphotyrosine protein phosphatase (Homo sapiens), P24666; recombinant LMPTP-A, OMFP fluorogenic substrate; inhibition, % at 20 µM; hit rate 0.22% among 360,000;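 active means compounds that cut the enzyme signal by at least half of the control window in the single-dose screen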
# Target sequence (P24666 whole entry, looked up): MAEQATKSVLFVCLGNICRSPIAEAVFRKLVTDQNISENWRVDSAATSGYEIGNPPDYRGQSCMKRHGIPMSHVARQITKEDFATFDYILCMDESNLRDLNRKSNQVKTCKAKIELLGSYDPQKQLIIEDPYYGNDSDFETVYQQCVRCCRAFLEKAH
#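 Test system – LMPTP-A enzyme · Amount – LMPTP-A at 0.625 nM final in the reaction · Buffer or medium – Bis-Tris pH 6.0, DTT, detergent · Reagent – OMFP 400 µM · Doses – single 20 µM dose · Schedule – reaction 50 min, room temperature, dark · Detection – fluorescence intensity of OMFP turnover product · Evaluation – percent inhibition versus substrate-only and uninhibited controls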
# NadD block: inhibitors of S. aureus NadD, primary screen, biochemical, colorimetric, uHTS. hit rate 0.78% among 360,000. purified NadD enzyme, colorimetric absorbance read-out. inhibition, % at 20 µM; in the data active means inhibition above about 26%
# A number is an active result; – = inactive; · = no result given; ! = not confirmed by another sample.
SMILES,STEP block,Scp-1 inhibitor,SUMO1-SIM PPI,DNMT1 inh,LMPTP inh,NadD block
Cc1cccc(OCCn2cccc2/C=C2/C(=O)NC(=O)N(Cc3ccco3)C2=O)c1,–,–,–,59.7,–,–
O=C1NC(=O)[C@]2(Cc3ccccc3N3CCN(c4ccccc4)CC32)C(=O)N1Cc1ccccc1 (stereo not given in full),–,–,–,–,–,47.8
Cc1cc(C(C#N)c2ccc(Cl)cc2)c(Cl)cc1NC(=O)c1cc(I)cc(I)c1O (stereo not given),–,–,50.9,74.1,–,51.5
CC(C)n1c(O)c(C2c3cc(Cl)ccc3Oc3[nH]c(=O)n(C(C)C)c(=O)c32)c(=O)[nH]c1=O (stereo not given),–,–,–,–,–,–
O=C(O)c1cc[c]([Hg][Cl])cc1,–,95.8,–,–,–,–
Cc1cc(/C=C2/C(=O)NC(=O)N(Cc3ccco3)C2=O)c(C)n1-c1ccccc1,–,–,–,55.4,–,–
CC[n+]1c(-c2ccccc2)c2cc(N)ccc2c2ccc(N)cc21,–,–,–,–,72.0,–
CCc1ccc(N2C(=O)NC(=O)/C(=C/c3cccn3CCOc3ccc(C)cc3)C2=O)cc1,–,–,–,–,–,–
COc1ccc(C=C2C(=O)NC(=S)NC2=O)cc1OC,–,–,–,–,–,–
Cc1ccc(N2C(=O)/C(=C/c3ccc(CN(CCC#N)S(C)(=O)=O)o3)C(=O)NC2=S)cc1,–,–,39.5,110.2,–,–
Nc1c(C(=O)NCc2ccco2)c2nc3ccccc3nc2n1Cc1ccccc1,–,–,–,–,–,–
O=C1NC(=S)NC(=O)C1=Cc1ccc2c(c1)CCN2CCCCl,60.3,90.8,75.8,102.3,76.5,52.9
NC(N)=Nc1ccc2[nH]c3c(c2c1)C[C@@]1(O)[C@H]2Cc4ccc(O)c5c4[C@@]1(CCN2CC1CC1)[C@H]3O5,–,98.5,–,–,–,–
CCCCNC(=O)c1c(N)n(Cc2ccc3c(c2)OCO3)c2nc3ccccc3nc12,–,–,63.6,–,–,–
C[n+]1ccc(-c2ccccc2)c2ccccc21,–,–,–,–,–,–
CCOC(=O)C1CCN(/C=C2/C(=O)NC(=O)N(c3ccc(OCC)cc3)C2=O)CC1,–,–,–,–,–,–
Nc1ccc(CC2=NCCN2)cc1,–,–,–,56.9,–,–
CCOP(=S)(OCC)Oc1cc(C)nc(C(C)C)n1,–,–,–,–,–,–
Cc1ccc(/C=C2\C(=O)NC(=S)N(c3ccc(F)cc3)C2=O)s1,–,–,–,–,–,32.0
COc1ccc(C(=O)O)cc1OC,–,–,–,–,–,–
CN(C)c1ccc(/C=C/c2cc[n+](C)c3ccccc23)cc1,–,–,–,–,54.7!,–
Cc1cccc(NC(=O)[C@@H](NC(=O)N2C[C@H]3C[C@@H](C2)c2cccc(=O)n2C3)C(C)C)c1,–,–,–,–,–,–
Oc1ccc2c3c1O[C@H]1[C@@H](O)CC[C@@]4(O)[C@@H](C2)N(CC2CCC2)CC[C@]314,–,–,–,–,–,–
COC(/C(C)=C/C=C/C(C)=C/c1coc(C)n1)C(C)C1CC(O)C2(C)OC2C=CC(C)C2CC(CC(=O)O2)CC2OC2C(=O)O1 (stereo not given),–,–,–,–,–,–
Cc1ccc(C(C)C)c(OCC#CCN2CCCC2)c1,–,–,–,–,–,–
SMILES,STEP block,Scp-1 inhibitor,SUMO1-SIM PPI,DNMT1 inh,LMPTP inh,NadD block
Nc1c(C(=O)NCc2ccco2)c2nc3ccccc3nc2n1Cc1ccc(F)cc1,–,–,40.2,–,–,–
CCOC(=O)c1cc2c(cn1)[C@@H](CCO)NC2,–,–,–,–,–,–
C[C@]12CCC3C(CC[C@@H]4C[C@H](O)CC[C@]34C)C1CCC2=O (stereo not given in full),–,–,–,–,–,–
NCCc1cc(O)c(O)cc1O,–,–,46.9,118.2,78.7,65.4
Cc1ccccc1NC(=NCCCN1CC1)Nc1ccccc1C,–,–,34.3,–,–,–
O=C1NC(=O)N(Cc2ccco2)C(=O)/C1=C\c1cccn1CCOc1ccc(Cl)cc1,–,–,–,59.3,–,–
CCN1C(=O)C(=C2C=C(C)N(Cc3ccco3)C(C)=C2)C(=O)N(CC)C1=S,–,–,–,–,–,–
CCC(c1nnnn1Cc1ccccc1)N1CCC(n2c(=O)[nH]c3ccccc32)CC1 (stereo not given),–,·,–,–,–,–
CCCCCn1c(N)c(C(=O)NCCN2CCOCC2)c2nc3ccccc3nc21,–,–,–,–,–,–
Cc1cc(OCC(=O)N2CCC(C(=O)O)CC2)c2c3c(c(=O)oc2c1)CCC3,–,–,–,–,–,–
Cc1cc(/C=C2\C(=O)NC(=O)N(Cc3ccccc3)C2=O)c(C)n1C1CC1,–,–,–,–,–,–
Cc1ccccc1N1C(=O)NC(=O)/C(=C\c2ccc3c(c2)CCCN3Cc2ccccc2)C1=O,–,–,–,–,–,39.5
COc1ccc(/C=C2/C(=O)NC(=O)N(c3ccccc3)C2=O)cc1CN1C(=O)c2ccccc2C1=O,–,–,–,–,–,–
NC(=O)C1CCN(/C=C2\C(=O)NC(=O)N(Cc3ccco3)C2=O)CC1,–,69.2,–,52.0,–,–
COc1ccc(/C=C2/C(=O)N(Cc3ccco3)C(=O)N(C(C)C)C2=O)cc1,–,–,43.1,94.4,–,33.5
Cc1ccccc1-c1ccc2n1Cc1cnnn1-c1ccccc1-2,–,–,–,–,–,–
CC[C@@H](O)C[C@H]1CCC[C@@]2(C[C@@H]3OC(=O)/C=C/[C@@](C)(O)[C@@H](O)[C@H](C)[C@@H](O)[C@H](OC4CCC(N(C)C)C(C)O4)[C@@H](O)[C@](C)(O)CCCCC/C=C/[C@@H]4CC(C)(C)O[C@@]4(O)C[C@H](O2)[C@H]3C)O1 (stereo not given in full),–,–,–,–,–,–
COc1cc(C(c2c(C)[nH]n(-c3ccccc3)c2=O)c2c(C)[nH]n(-c3ccccc3)c2=O)cc(OC)c1OC,–,–,53.5,–,–,–
C[C@@H]1CN([C@H](C)CO)C(=O)CCCn2cc(nn2)CO[C@H]1CN(C)C(=O)Oc1ccc2ccccc2c1,–,·,–,–,–,–
COC(=O)c1nc(-c2ccc3c(n2)C(=O)C(N)=C(OC)C3=O)c(N)c(-c2ccc(OC)c(OC)c2O)c1C,–,–,–,86.1,–,–
